Key:
CYP3A = assay: Inhibition of human liver microsomes CYP3A at 10 uM using testosterone as substrate in presence of NADPH preincubated for 30 mins followed by substrate addition and measured after 10 mins by LC/MS analysis; type: ADME, Microsome; conditions: probe testosterone, time 40 min
Outline: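 Compound preincubated 0 or 30 min at 37 °C with human liver microsomes (0.5 mg protein/mL) in sodium–potassium phosphate buffer pH 7.4 with NADPH-regenerating system. Then diluted 10-fold into secondary buffer with testosterone 250 μM plus NADPH-regenerating system and incubated 10 min. Stopped with acetonitrile containing internal standard, centrifuged, LC-MS/MS. Value is the difference in % inhibition between 0- and 30-min preincubation.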

[1] = Protein binding in human plasma at 1 ug/ml incubated for 4 hrs by LC-MS analysis; type: ADME, cell-free; conditions: at 1 µg/mL, read-out: PPB (converted)
Outline: (§1)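 Equilibrium dialysis with 12–14 kDa cutoff membrane. Compound dissolved in DMSO and spiked into blank plasma at 1 μg/mL final. Plasma dialysed against phosphate buffer pH 7.4 at 37 °C, 5% CO2, 4 h. Compound in plasma and buffer measured by LC-MS/MS and % bound calculated.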

[2] = Protein binding in mouse plasma at 1 ug/ml incubated for 4 hrs by LC-MS analysis; type: ADME, cell-free; conditions: at 1 µg/mL, read-out: PPB (converted); outline: as §1
[3] = Permeability of compound incubated for 4 hrs by PAMPA assay; type: ADME; conditions: read-out: permeability
Outline: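 Artificial membrane permeation run 4 h at room temperature and quantified by UV plate reader. Apparent permeability calculated at pH 6.2.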

SMILES | inhibition at 10 min, 10 µM (CYP3A) [%] | fraction unbound at 4 h, 1 ug/ml [1] | fraction unbound at 4 h, 1 ug/ml [2] | Papp at 4 h [3] [×10⁻⁶ cm/s]
CN1CCNC(=O)COc2ccc(F)cc2C(=O)N2CCCC[C@H]2c2cc3nc(N4CC(N)C4)cc1n3n2 |  |  |  | 3.3
CN1CCNC(=O)COc2ccc(F)cc2C(=O)N2CCCC[C@H]2c2cc3nc(N4CCC4)cc1n3n2 | -4.7 | 0.13 | 0.02 | 80
Cc1ccc2c(c1)C(=O)N1CCCCC1c1cc3nc(N4CCC4)cc(n3n1)N(C)CCNC(=O)CO2 (stereo unspecified) | 60.1 | 0.064 | 0.031 | 
CNC1CN(c2cc3n4nc(cc4n2)[C@@H]2CCCCN2C(=O)c2cc(F)ccc2OCC(=O)NCCN3C)C1 |  |  |  | 5.9
CN1CCNC(=O)COc2ccc(F)cc2C(=O)N2CCCC[C@H]2c2cc3nc(N4CC[C@H](N)C4)cc1n3n2 |  |  |  | 0.3

Next, values leading:

inhibition at 10 min, 10 µM (CYP3A) [%] | fraction unbound at 4 h, 1 ug/ml [1] | fraction unbound at 4 h, 1 ug/ml [2] | Papp at 4 h [3] [×10⁻⁶ cm/s] | SMILES
-1.4 | 0.093 | 0.145 |  | CN1CCNC(=O)COc2ccc(Cl)cc2C(=O)N2CCCC[C@H]2c2cc3nc([C@H]4C[C@H](O)C4)cc1n3n2
0.4 |  |  | 27 | CN1CCNC(=O)COc2ccc(F)cc2C(=O)N2CCCC[C@H]2c2cc3nc([C@H]4C[C@H](O)C4)cc1n3n2
 |  |  | 8 | CN1CCNC(=O)COc2ccc(F)cc2C(=O)N2CCCC[C@H]2c2cc3nc(N4CC(O)C4)cc1n3n2
-2.9 |  |  |  | CN1CCNC(=O)COc2ccc(Cl)cc2C(=O)N2CCCCC2c2cc3nc(N4CCC4)cc1n3n2 (stereo unspecified)
 |  |  | 28 | CN1CCNC(=O)COc2ccc(F)cc2C(=O)N2CCCC[C@H]2c2cc3nc([C@H]4C[C@@H](O)C4)cc1n3n2
57 | 0.112 | 0.222 |  | Cc1ccc2c(c1)C(=O)N1CCCC[C@H]1c1cc3nc([C@H]4C[C@H](O)C4)cc(n3n1)N(C)CCNC(=O)CO2
